Experimental data of several laboratories.
Compare with care: the assays were run in different laboratories.

| Compound | system | conditions | AUC(0-inf) |
| --- | --- | --- | --- |
| COc1nc(-c2cc(C)c(N[C@@H](C)c3c(F)cc(F)cc3F)nn2)ccc1-n1cnc(C)c1 | male CD-1 mouse, plasma | intravenous, 1 mg/kg, single dose | 2500 ng·h/mL |
| Cc1ccc2cncc(N3CCc4c(cc(Cn5ccnc5)cc4-c4cn(C)nc4C(F)(F)F)C3=O)c2c1 | male CD-1 mouse, plasma | oral, 10 mg/kg | 4460 ng·h/mL |
| Cc1cc(Nc2ccc(S(F)(F)(F)(F)F)cc2)n2ccnc2n1 | male Swiss mouse, plasma | oral, 100 mg/kg, single dose | 154 µM·h |
| c1ccc(-c2nc(N3CCC(c4ccccn4)C3)c3ccccc3n2)nc1 (stereo not shown) | female BALB/c mouse, plasma | oral, 50 mg/kg | 10500 ng·h/mL |
| CC(C)(C)c1ccc(O)c(CN(Cc2cc(C(C)(C)C)ccc2O)C2CCC(NC(N)=O)CC2)c1 (stereo not shown) | male C57BL/6 mouse, plasma | intraperitoneal, 5 mg/kg, single dose | 6180 ng·h/mL |
| COc1cc2c(Nc3ccc(Cl)c(Cl)c3F)ncnc2cc1OC[C@@H]1C[C@@H]2CN(C)C[C@@H]2C1 | FVB mouse, plasma | oral, 70 mg/kg, single dose | 83000 ng·h/mL |
| CN1C(=O)c2ccccc2[S@+]([O-])c2ccc(C(=O)NCCc3cccs3)cc21 | male C57BL/6 mouse, plasma | intraperitoneal, 30 mg/kg, single dose | 7840 ng·h/mL |
| Cc1ccc(NC(=O)c2ccc(CN3CCN(C)CC3)cc2)cc1Nc1nccc(-c2cncc(-c3oncc3C)c2)n1 | male C57BL/6 mouse, brain | oral, 100 mg/kg/day | 1200 ng·h/mL |
| CCc1cc(C(=O)NC)c2nccc(N3CCc4c(cc(Cn5ccnc5)cc4-c4cn(C)nc4C(F)(F)F)C3=O)c2c1 | male CD-1 mouse, plasma | oral, 50 mg/kg | 122000 ng·h/mL |
| COc1nc(-c2cc(C)c(N[C@@H](C)c3ccc(F)cc3)nn2)ccc1-n1cnc(C)c1 | male CD-1 mouse, plasma | intravenous, 1 mg/kg, single dose | 4280 ng·h/mL |
| COc1ccc2nccc(N3CCc4c(cc(Cn5ccnc5)cc4-c4cn(C)nc4C(F)(F)F)C3=O)c2c1 | male CD-1 mouse, plasma | oral, 10 mg/kg | 2100 ng·h/mL |
| COc1ccc2c(=O)cc(-c3ccccc3)oc2c1O | male CD-1 mouse, plasma | oral, 50 mg/kg | 1.67 ng·h/mL |
| CNC(=O)c1cc(OC)cc2c(N3CCc4c(cc(Cn5ccnc5)cc4-c4cn(C)nc4C(F)(F)F)C3=O)ccnc12 | male CD-1 mouse, plasma | intravenous, 3 mg/kg | 3300 ng·h/mL |
| Cc1nc(-c2cnc(NC(C)C)n(C)c2=O)ccc1Oc1ccnc(-c2cnn(C)c2)c1 | female mouse, plasma | oral, 7.5 mg/kg, single dose | 80400 ng·h/mL |
| CCc1cc(OC)c2nccc(N3CCc4c(cc(Cn5ccnc5)cc4-c4cn(C)nc4C(F)(F)F)C3=O)c2c1 | male CD-1 mouse, plasma | oral, 150 mg/kg | 225000 ng·h/mL |
| CC[C@H](C)[C@@H]1NC(=O)[C@@](C)(NC(=O)[C@H](CCCNC(=N)N)NC(=O)[C@H](CC(C)C)NC(=O)[C@@H](NC(=O)[C@H](CCC(N)=O)NC(=O)[C@H](CC(C)C)NC(C)=O)[C@@H](C)O)CCCC=CCCC[C@@](C)(C(=O)N[C@@H](CC(C)C)C(=O)N[C@@H](Cc2ccc3ccccc3c2)C(N)=O)NC(=O)[C@H](CCCNC(=N)N)NC(=O)[C@H](CCC(N)=O)NC1=O | male BALB/c mouse, plasma | intraperitoneal, 5 mg/kg | 102000 ng·h/mL |
